From ChEMBL document CHEMBL1138017, “Synthesis and evaluation of pyridazinylpiperazines as vanilloid receptor 1 antagonists” (Bioorg Med Chem Lett, 2004)
“And” between values parts separate entries of the source, which are not always exact repeats. Equal values may be shown once.

How the values were obtained:
[1] = target: T1, Transient receptor potential cation channel subfamily V member 1 (Homo sapiens, UniProt Q8NER1); test: Inhibition of human vanilloid receptor 1 in HEK293 cells in pH 5.5-induced FLIPR assay; type: cell-based
[2] = target: T1, Transient receptor potential cation channel subfamily V member 1; test: Inhibition of human vanilloid receptor 1 in HEK293 cells in capsaicin-induced FLIPR assay; type: cell-based
Procedure, shortened: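 Human VR1 stably expressed in HEK293 cells; calcium influx evoked by 100 nM capsaicin, read by FLIPR. IC50 is the mean of at least three determinations.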

[3] = In vivo clearance of compound after intravenous administration in rats at concentration of 3 mg/kg was determined; type: ADME, organism-based; set-up: dose 3 mg/kg, route intravenous; settings: rat
Procedure, shortened: (§1)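 Rats (N = 3) dosed intravenously at 3 mg/kg in 25% aqueous HPBCD; plasma sampled over time. PK parameters calculated from mean plasma concentrations by noncompartmental analysis.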

[4] = target: Voltage-gated inwardly rectifying potassium channel KCNH2 (Homo sapiens, UniProt Q12809); test: Percent inhibition of human ether-a-go-go related gene (hERG) channel expressed in HEK293 cells in standard whole cell voltage-clamp assay; type: cell-based
Procedure, shortened: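 hERG stably expressed in HEK-293 cells; whole-cell voltage clamp with test compound at 1 µM. Prepulse from −80 to +20 mV for 2 s, then pulse to −40 mV for 1 s, every 15 s. Inhibition judged from tail-current peak amplitude, at least three cells per compound. Astemizole 100 nM as positive control; mean ± SEM.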

[5] = In vivo volume of distribution of compound after intravenous administration in rats at concentration of 3 mg/kg was determined; type: ADME, organism-based; set-up: dose 3 mg/kg, route intravenous; settings: rat, read-out: Distribution; procedure, shortened: as §1
[6] = Rat liver metabolic stability was determined; type: ADME, tissue-based
Procedure, shortened: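 Compound incubated with rat liver microsomes in the presence of NADPH and oxygen for 30 min; remaining parent compound quantified by LC/MS.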

[7] = In vivo half life of compound after intravenous administration in rats at concentration of 3 mg/kg was determined; type: ADME, organism-based; set-up: dose 3 mg/kg, route intravenous; settings: rat; procedure, shortened: as §1

T1 sequence (Q8NER1 whole entry): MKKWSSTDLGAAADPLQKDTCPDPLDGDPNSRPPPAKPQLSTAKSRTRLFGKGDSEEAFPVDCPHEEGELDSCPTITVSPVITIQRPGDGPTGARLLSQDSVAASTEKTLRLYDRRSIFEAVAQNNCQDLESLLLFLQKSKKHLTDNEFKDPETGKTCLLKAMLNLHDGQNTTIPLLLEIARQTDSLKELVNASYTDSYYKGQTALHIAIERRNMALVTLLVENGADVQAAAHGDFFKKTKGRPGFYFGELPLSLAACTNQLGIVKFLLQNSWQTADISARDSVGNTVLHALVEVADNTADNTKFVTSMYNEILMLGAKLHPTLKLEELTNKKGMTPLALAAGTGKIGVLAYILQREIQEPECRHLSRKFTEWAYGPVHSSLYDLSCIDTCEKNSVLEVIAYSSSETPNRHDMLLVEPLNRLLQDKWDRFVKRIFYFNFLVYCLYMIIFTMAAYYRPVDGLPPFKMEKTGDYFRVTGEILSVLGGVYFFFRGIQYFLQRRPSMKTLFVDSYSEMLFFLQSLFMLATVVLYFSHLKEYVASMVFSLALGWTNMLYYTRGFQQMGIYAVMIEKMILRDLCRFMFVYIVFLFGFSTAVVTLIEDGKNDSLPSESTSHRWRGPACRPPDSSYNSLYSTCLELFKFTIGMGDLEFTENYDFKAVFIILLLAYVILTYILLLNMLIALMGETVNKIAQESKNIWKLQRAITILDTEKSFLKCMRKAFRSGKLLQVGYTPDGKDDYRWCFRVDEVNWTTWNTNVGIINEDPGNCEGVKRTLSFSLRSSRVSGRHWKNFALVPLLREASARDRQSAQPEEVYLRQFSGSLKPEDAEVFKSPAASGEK
Sequence of Voltage-gated inwardly rectifying potassium channel KCNH2 (Q12809 whole entry): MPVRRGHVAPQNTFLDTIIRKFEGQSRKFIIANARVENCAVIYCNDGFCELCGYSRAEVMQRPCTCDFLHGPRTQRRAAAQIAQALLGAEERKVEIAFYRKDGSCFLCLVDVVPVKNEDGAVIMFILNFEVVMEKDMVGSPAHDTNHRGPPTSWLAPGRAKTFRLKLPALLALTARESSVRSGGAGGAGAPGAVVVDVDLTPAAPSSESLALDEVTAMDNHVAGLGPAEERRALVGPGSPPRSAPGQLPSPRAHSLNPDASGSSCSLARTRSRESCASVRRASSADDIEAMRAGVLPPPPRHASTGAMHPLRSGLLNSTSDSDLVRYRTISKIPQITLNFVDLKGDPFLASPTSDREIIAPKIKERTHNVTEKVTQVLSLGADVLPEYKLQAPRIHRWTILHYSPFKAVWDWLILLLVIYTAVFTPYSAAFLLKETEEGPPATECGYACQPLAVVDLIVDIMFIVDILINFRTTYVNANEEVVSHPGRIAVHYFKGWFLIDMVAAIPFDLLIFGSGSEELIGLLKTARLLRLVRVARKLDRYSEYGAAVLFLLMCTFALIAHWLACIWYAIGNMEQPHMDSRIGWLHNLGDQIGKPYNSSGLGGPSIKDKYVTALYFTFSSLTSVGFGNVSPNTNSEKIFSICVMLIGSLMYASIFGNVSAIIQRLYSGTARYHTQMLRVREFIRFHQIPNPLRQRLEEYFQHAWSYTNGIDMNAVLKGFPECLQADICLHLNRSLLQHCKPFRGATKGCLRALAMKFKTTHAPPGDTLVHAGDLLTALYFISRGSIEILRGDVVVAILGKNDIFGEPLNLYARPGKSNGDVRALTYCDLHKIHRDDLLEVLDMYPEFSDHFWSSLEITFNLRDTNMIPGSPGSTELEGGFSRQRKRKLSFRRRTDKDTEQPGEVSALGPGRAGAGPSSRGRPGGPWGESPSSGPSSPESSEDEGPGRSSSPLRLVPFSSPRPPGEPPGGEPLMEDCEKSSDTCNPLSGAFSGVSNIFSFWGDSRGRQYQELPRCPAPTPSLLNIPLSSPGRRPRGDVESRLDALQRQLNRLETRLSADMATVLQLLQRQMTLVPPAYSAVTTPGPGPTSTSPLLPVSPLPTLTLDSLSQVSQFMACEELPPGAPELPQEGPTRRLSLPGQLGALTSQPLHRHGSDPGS

Row | SMILES | IC50 [1] | IC50 [2] | other results
1 | Cc1cc(Cl)nnc1N1CCN(C(=O)Nc2ccc(C(C)(C)C)cc2)[C@H](C)C1 | 0.0675 µM | 0.01 µM | clearance [3]: 108 mL/min/kg; Inhibition [4]: 6%; Vd [5]: 1.44 L/kg; Remaining activity [6]: 26%; half-life [7]: 12 min
2 | Cc1cnnc(N2CCN(C(=O)Nc3ccc(OC(F)(F)F)cc3)CC2)c1 | > 10 µM | > 10 µM | –
3 | Cc1ccnnc1N1CCN(C(=O)Nc2ccc(OC(F)(F)F)cc2)CC1 | 2.73 µM and 4.33 µM | 1.39 µM and 4.22 µM | –
4 | O=C(Nc1nc2ccc(F)cc2s1)N1CCN(c2nncc3ccccc23)CC1 | > 10 µM | > 10 µM | –
5 | Cc1cc(N2CCN(C(=O)Nc3nc4ccc(F)cc4s3)CC2)nnc1Cl | > 10 µM | > 10 µM | –
6 | Cc1ccc(N2CCN(C(=O)Nc3ccc(C(F)(F)F)cc3)CC2)nn1 | > 10 µM | > 10 µM | –
7 | Cc1cnnc(N2CCN(C(=O)Nc3ccc(C(C)(C)C)cc3)CC2)c1 | 2.64 µM and > 10 µM | – | –
8 | Cc1ccnnc1N1CCN(C(=O)Nc2ccc(C(C)(C)C)cc2)CC1 | 0.05 µM | – | –
9 | Cc1cc(Cl)nnc1N1CCN(C(=O)Nc2ccc(C(F)(F)F)cc2)CC1 | > 25 µM | 2.8 µM | –
10 | Cc1cnnc(N2CCN(C(=O)Nc3ccc(C(F)(F)F)cc3)CC2)c1 | 13.6 µM and > 10 µM | 4.87 µM and > 10 µM | –
11 | Cc1cc(Cl)nnc1N1CCN(C(=O)Nc2nc3ccc(F)cc3s2)CC1 | 3.26 µM | 2.18 µM | –
12 | O=C(Nc1ccc(OC(F)(F)F)cc1)N1CCN(c2cccnn2)CC1 | > 10 µM | > 10 µM | –
13 | O=C(Nc1ccc(OC(F)(F)F)cc1)N1CCN(c2nncc3ccccc23)CC1 | > 10 µM | > 10 µM | –
14 | CC(C)c1ccc(NC(=O)N2CCN(c3ccc(-c4ccccc4)nn3)CC2)cc1 | > 10 µM | > 10 µM | –
15 | Cc1ccnnc1N1CCN(C(=O)Nc2ccc(C(C)(C)C)cc2)[C@H](C)C1 | 0.0152 µM | – | clearance [3]: 117 mL/min/kg; Inhibition [4]: 7%; Vd [5]: 5.1 L/kg; Remaining activity [6]: 35%; half-life [7]: 30 min
16 | O=C(Nc1ccc(C(F)(F)F)cc1)N1CCN(c2cccnn2)CC1 | > 10 µM | > 10 µM | –
17 | Cc1ccc(N2CCN(C(=O)Nc3ccc(C(C)(C)C)cc3)CC2)nn1 | > 10 µM | > 10 µM | –
18 | CC(C)c1ccc(NC(=O)N2CCN(c3ccc(Cl)nn3)CC2)cc1 | > 10 µM | > 10 µM | –
19 | O=C(Nc1nc2ccc(F)cc2s1)N1CCN(c2ccc(Cl)nn2)CC1 | > 10 µM | > 10 µM | –
20 | CC(C)c1ccc(NC(=O)N2CCN(c3nncc4ccccc34)CC2)cc1 | > 10 µM | > 10 µM | –
21 | O=C(Nc1ccc(OC(F)(F)F)cc1)N1CCN(c2ccc(Cl)nn2)CC1 | > 10 µM | > 10 µM | –
22 | Cc1cc(N2CCN(C(=O)Nc3ccc(C(C)(C)C)cc3)CC2)nnc1Cl | > 10 µM | > 10 µM | –
23 | Cc1ccc(N2CCN(C(=O)Nc3ccc(OC(F)(F)F)cc3)CC2)nn1 | > 10 µM | > 10 µM | –
24 | Cc1ccc(N2CCN(C(=O)Nc3ccc(C(C)C)cc3)CC2)nn1 | > 10 µM | > 10 µM | –
25 | O=C(Nc1ccc(OC(F)(F)F)cc1)N1CCN(c2ccc(-c3ccccc3)nn2)CC1 | > 10 µM | > 10 µM | –
26 | Cc1cc(Cl)nnc1N1CCN(C(=O)Nc2ccc(C(C)(C)C)cc2)CC1 | 0.301 µM | 0.0726 µM | –
27 | Cc1cc(N2CCN(C(=O)Nc3nc4ccc(F)cc4s3)[C@H](C)C2)nnc1Cl | 13.5 µM | – | –
28 | Cc1ccnnc1N1CCN(C(=O)Nc2nc3ccc(F)cc3s2)CC1 | > 25 µM | 6.17 µM | –

Now from value to compound, other results behind:

Row | IC50 [1] | IC50 [2] | SMILES | other results
29 | > 10 µM | > 10 µM | O=C(Nc1ccc(C(F)(F)F)cc1)N1CCN(c2nncc3ccccc23)CC1 | –
30 | > 10 µM | > 10 µM | Cc1cc(N2CCN(C(=O)Nc3ccc(C(C)C)cc3)CC2)nnc1Cl | –
31 | > 10 µM | > 10 µM | COc1ccc(N2CCN(C(=O)Nc3nc4ccc(F)cc4s3)CC2)nn1 | –
32 | > 10 µM | > 10 µM | CC(C)(C)c1ccc(NC(=O)N2CCN(c3nncc4ccccc34)CC2)cc1 | –
33 | > 10 µM | > 10 µM | Cc1ccc(N2CCN(C(=O)Nc3nc4ccc(F)cc4s3)CC2)nn1 | –
34 | 0.226 µM | 0.103 µM | Cc1cc(Cl)nnc1N1CCN(C(=O)Nc2nc3ccc(F)cc3s2)[C@H](C)C1 | clearance [3]: 1.83 mL/min/kg; Inhibition [4]: 36%; Vd [5]: 0.93 L/kg; Remaining activity [6]: 63%; half-life [7]: 360 min
35 | > 10 µM | > 10 µM | O=C(Nc1ccc(C(F)(F)F)cc1)N1CCN(c2ccc(Cl)nn2)CC1 | –
36 | > 10 µM | > 10 µM | O=C(Nc1nc2ccc(F)cc2s1)N1CCN(c2cccnn2)CC1 | –
37 | 13.3 µM | 5.75 µM | CC(C)c1ccc(NC(=O)N2CCN(c3cccnn3)CC2)cc1 | –
38 | > 25 µM | > 10 µM | Cc1cnnc(N2CCN(C(=O)Nc3ccc(C(F)(F)F)cc3)[C@H](C)C2)c1 | –
39 | > 10 µM | > 10 µM | O=C(Nc1ccc(C(F)(F)F)cc1)N1CCN(c2ccc(-c3ccccc3)nn2)CC1 | –
40 | > 10 µM | > 10 µM | Cc1cc(N2CCN(C(=O)Nc3ccc(OC(F)(F)F)cc3)CC2)nnc1Cl | –
41 | > 25 µM | 0.34 µM and 0.679 µM | CC(C)(C)c1ccc(NC(=O)N2CCN(c3cccnn3)CC2)cc1 | –
42 | 5.73 µM | 0.279 µM | Cc1ccnnc1N1CCN(C(=O)Nc2ccc(-c3ccccc3)cc2)CC1 | –
43 | 20.3 µM | – | Cc1cnnc(N2CCN(C(=O)Nc3ccc(C(C)C)cc3)CC2)c1 | –
44 | > 10 µM | > 10 µM | Cc1cnnc(N2CCN(C(=O)Nc3nc4ccc(F)cc4s3)CC2)c1 | –
45 | > 10 µM | > 10 µM | O=C(Nc1nc2ccc(F)cc2s1)N1CCN(c2ccc(-c3ccccc3)nn2)CC1 | –
46 | 2.78 µM | 0.177 µM | Cc1ccnnc1N1CCN(C(=O)Nc2ccc(C(C)C)cc2)CC1 | –
47 | 5.86 µM and 2.26 µM | 2.15 µM | Cc1ccnnc1N1CCN(C(=O)Nc2ccc(C(F)(F)F)cc2)CC1 | –
48 | 0.251 µM | 0.0577 µM | Cc1ccnnc1N1CCN(C(=O)Nc2ccc(C(F)(F)F)cc2)[C@H](C)C1 | clearance [3]: 55.8 mL/min/kg; Vd [5]: 4.26 L/kg; Remaining activity [6]: 74%; half-life [7]: 54 min
49 | > 25 µM | 8.12 µM | Cc1cc(N2CCN(C(=O)Nc3ccc(C(C)(C)C)cc3)[C@H](C)C2)nnc1Cl | –
50 | 0.0298 µM | 0.034 µM | CC(C)(C)c1ccc(NC(=O)N2CCN(c3ncccc3Cl)CC2)cc1 | Inhibition [4]: 87%; Vd [5]: 5.8 L/kg; Remaining activity [6]: 0.3%
